Test results from article PMC10692396 (Acta Pharmaceutica Sinica. B, 2023).

Columns and labels:
[1] = tested on: D283 medulloblastoma xenograft; assay: D283 subcutaneous xenograft in NOD-SCID mice; type: in vivo; details: oral, 14 days
How it was run: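 D283 cells (5 × 106 in 200 μL, half Matrigel) were injected s.c. into the right flank of NOD-SCID mice. Mice were randomized at about 120 mm3 (n = 9/group) and dosed orally twice daily. Tumor size (caliper) and body weight were taken three times weekly. Mice were euthanized after 14 days of dosing and tumors weighed.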

[2] = tested on: U251 GBM xenograft tumors; assay: U251 subcutaneous xenograft in nude mice; type: in vivo; details: for expression of angiogenic markers CD31 and CD105: U251 tumor tissues; for expression of angiogenic markers CD31 and CD105 / expression of M2 phenotype macrophage marker(s) (CD206): IHC; for expression of M2 phenotype macrophage marker(s) (CD206): tumor tissue; for tumor volume reduced: U251 xenograft
[3] = tested on: intracranial glioma tumor U87MG; assay: Intracranial U87MG-luc tumor model in nude mice; type: in vivo; details: for median survival time: control 41 days
[4] = tested on: M2 markers CD206 and ARG1 in BMDM cells; assay: In vitro differentiation of BMDMs; type: cell-based, mouse; details: BMDM stimulated with CSF1, IL4, IL13; compound 100 nmol/L, 48 h
How it was run: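 Mouse BMDMs were seeded at 2.5 × 10^6/well and grown 7 days in 10 ng/mL CSF1. CD206 and ARG1 were measured by flow cytometry. Three independent experiments, t-test.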

PDGFRα (V561D) = PDGFRα (V561D) (Homo sapiens, UniProt P16234, V561D); assay: ELISA kinase assay; type: biochemical
DBT mouse glioma [5] = assay: DBT model, combination with anti-PD-1; type: in vivo, BALB/c mice; details: SYHA1813 5 mg/kg p.o. twice daily, anti-PD-1 200 μg i.p. twice a week, or both
tube formation of HUVECs = assay: Tube formation assay; type: cell-based, Human; details: VEGF 100 ng/mL, 8 h, concentration-dependent
How it was run: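 HUVECs were starved 24 h, then seeded at 20,000 cells/well on growth-factor-reduced Matrigel. Graded test compound concentrations and VEGF (final 100 ng/mL) were added for 8 h. Tubes were photographed through a stereoscope at 4×.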

c-Kit = c-Kit (Homo sapiens, UniProt P10721); assay: ELISA kinase assay; type: biochemical
c-Kit (D816H) = c-Kit (D816H) (Homo sapiens, UniProt P10721, D816H); assay: ELISA kinase assay; type: biochemical
[6] = tested on: phosphorylation of RET in tumor tissue; assay: RET phosphorylation in tumor tissue; type: in vivo; details: data not shown
[7] = tested on: neovascularization in chick embryos; assay: Chicken chorioallantoic membrane; type: in vivo; details: CAM assay, 48 h
How it was run: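 Fertilized eggs were incubated 7 days at 37 °C, 50% humidity. Suction at the broad end made a false air sac, and a 1 cm2 shell window was opened. Glass coverslips (0.5 cm × 0.5 cm) soaked in test compound or vehicle were laid between preexisting vessels, followed by a further 48 h incubation. Neovascular zones beside the coverslips were photographed under a stereomicroscope.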

mouse glioma GL261-luc = assay: Intracranial GL261-luc model in immunocompetent mice; type: in vivo, C57BL/6 mice
How it was run: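 Male C57BL/6 mice aged 4–6 weeks received 2 × 10^5 GL261-luc cells intracranially into the right frontal lobe. About 5 days after inoculation, mice were randomized by IVIS bioluminescence. Brain signal was then imaged once or twice weekly.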

[8] = tested on: cells with high expression of Aurora-B; assay: Cytotoxicity in Aurora-B high cells; type: cell-based; details: data not shown
DBT mouse glioma [9] = assay: DBT subcutaneous model in immunocompetent mice; type: in vivo, BALB/c mice; details: 10 mg/kg twice daily
How it was run: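 BALB/c mice received 5 × 10^6 DBT cells in 200 μL PBS s.c. in the right flank. At about 120 mm3 they were randomized to control or 10 mg/kg (n = 6/group), dosed orally twice daily. Tumor size and body weight were measured three times weekly, and growth was expressed as RTV, mean ± SEM. CD8 was stained by IHC and scored by the multiplicative quick score method.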

[10] = Pharmacokinetics and brain distribution; type: in vivo, CD-1 mice; details: male, CD-1, mouse, po, 10 mg/kg
How it was run: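 Thirty male CD-1 mice were split into six groups, one per sampling time (0.5, 1, 2, 4, 8, 24 h), after a single oral 10 mg/kg dose. Plasma was taken from retro-orbital blood. Brains were collected after intracardial perfusion, rinsed in saline, blotted, weighed and homogenized in MeOH-ACN (1/1, 5 mL/g tissue).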

CSF1R = CSF1R (Homo sapiens, UniProt P07333); assay: Surface plasmon resonance; type: binding; details: Biacore 8K, protein immobilized on CM5 chip
How it was run: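 Human CSF1R was directly immobilized on a CM5 chip (Biacore 8K), with test compound as analyte. Multi-cycle kinetics used 180 s injection and 180 s dissociation.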

[11] = tested on: recurrent high-grade glioma; assay: First-in-human phase I trial; type: in vivo, patients
phosphorylation of CSF1R = assay: Western blot of CSF1R signaling in BMDM; type: cell-based, mouse; details: BMDM cells, CSF1 stimulation
How it was run: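 Fresh mouse BMDMs (2.5 × 10^6/well) were grown 7 days with 10 ng/mL CSF1, with a medium change at day 3. Cells were serum-starved 6 h, given test compound for 2 h, then stimulated with 50 ng/mL CSF1 for 15 min. BCA-normalized SDS lysates were blotted for p-CSF1R, CSF1R, p-AKT and AKT. Densitometry was normalized to tubulin across three independent repeats.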

VEGFR-3 = VEGFR-3 (Homo sapiens, UniProt P35916); assay: ELISA kinase assay; type: biochemical
HUVEC = assay: VEGF-stimulated cell viability; type: cell-based; details: Homo sapiens, 72 h, read-out: IC50 HUVEC cell viability
VEGFR-1 = VEGFR-1 (Homo sapiens, UniProt P17948); assay: ELISA kinase assay; type: biochemical
glioma cell lines = assay: Cell viability; type: cell-based; details: read-out: IC50 against glioma cell lines
How it was run: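 GL261, DBT, D283, U87MG and U251 cells were plated, left overnight, then given a range of test compound concentrations for 72 h at 37 °C, 5% CO2. Growth was read by CCK-8. D283 was grown in MEM with 10% FBS, 1% NEAA and 1% NaP. Lines were STR-authenticated.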

panel of 328 kinases = assay: Kinase profiling, whole panel; type: biochemical, human; details: 0.1 μmol/L SYHA1813

c-Kit (D816H), sequence (P10721 26-976 D816H): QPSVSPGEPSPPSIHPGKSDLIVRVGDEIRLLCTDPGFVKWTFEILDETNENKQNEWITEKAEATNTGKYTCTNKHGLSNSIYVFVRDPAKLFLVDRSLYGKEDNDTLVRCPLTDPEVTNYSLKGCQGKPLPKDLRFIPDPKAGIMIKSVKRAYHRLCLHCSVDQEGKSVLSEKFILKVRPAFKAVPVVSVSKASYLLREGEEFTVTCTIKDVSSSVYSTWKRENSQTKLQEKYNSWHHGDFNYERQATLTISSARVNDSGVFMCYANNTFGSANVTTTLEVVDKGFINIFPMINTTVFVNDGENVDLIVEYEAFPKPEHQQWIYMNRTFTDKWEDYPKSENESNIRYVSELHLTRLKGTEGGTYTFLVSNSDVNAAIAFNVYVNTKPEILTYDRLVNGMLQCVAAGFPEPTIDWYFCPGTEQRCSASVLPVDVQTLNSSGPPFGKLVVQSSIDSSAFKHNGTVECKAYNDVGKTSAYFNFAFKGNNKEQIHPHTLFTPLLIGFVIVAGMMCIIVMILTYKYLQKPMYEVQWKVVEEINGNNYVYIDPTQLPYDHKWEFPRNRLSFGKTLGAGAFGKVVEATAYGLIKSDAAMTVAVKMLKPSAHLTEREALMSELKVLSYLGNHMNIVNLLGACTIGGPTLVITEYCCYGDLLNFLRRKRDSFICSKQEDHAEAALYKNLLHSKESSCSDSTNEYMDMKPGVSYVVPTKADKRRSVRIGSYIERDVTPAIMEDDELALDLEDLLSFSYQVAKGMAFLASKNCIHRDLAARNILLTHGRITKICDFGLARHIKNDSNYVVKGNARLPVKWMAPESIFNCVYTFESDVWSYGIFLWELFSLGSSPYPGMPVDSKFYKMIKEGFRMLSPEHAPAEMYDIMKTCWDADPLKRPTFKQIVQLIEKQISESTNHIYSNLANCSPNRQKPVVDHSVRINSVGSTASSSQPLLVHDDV
CSF1R, sequence (P07333 20-972): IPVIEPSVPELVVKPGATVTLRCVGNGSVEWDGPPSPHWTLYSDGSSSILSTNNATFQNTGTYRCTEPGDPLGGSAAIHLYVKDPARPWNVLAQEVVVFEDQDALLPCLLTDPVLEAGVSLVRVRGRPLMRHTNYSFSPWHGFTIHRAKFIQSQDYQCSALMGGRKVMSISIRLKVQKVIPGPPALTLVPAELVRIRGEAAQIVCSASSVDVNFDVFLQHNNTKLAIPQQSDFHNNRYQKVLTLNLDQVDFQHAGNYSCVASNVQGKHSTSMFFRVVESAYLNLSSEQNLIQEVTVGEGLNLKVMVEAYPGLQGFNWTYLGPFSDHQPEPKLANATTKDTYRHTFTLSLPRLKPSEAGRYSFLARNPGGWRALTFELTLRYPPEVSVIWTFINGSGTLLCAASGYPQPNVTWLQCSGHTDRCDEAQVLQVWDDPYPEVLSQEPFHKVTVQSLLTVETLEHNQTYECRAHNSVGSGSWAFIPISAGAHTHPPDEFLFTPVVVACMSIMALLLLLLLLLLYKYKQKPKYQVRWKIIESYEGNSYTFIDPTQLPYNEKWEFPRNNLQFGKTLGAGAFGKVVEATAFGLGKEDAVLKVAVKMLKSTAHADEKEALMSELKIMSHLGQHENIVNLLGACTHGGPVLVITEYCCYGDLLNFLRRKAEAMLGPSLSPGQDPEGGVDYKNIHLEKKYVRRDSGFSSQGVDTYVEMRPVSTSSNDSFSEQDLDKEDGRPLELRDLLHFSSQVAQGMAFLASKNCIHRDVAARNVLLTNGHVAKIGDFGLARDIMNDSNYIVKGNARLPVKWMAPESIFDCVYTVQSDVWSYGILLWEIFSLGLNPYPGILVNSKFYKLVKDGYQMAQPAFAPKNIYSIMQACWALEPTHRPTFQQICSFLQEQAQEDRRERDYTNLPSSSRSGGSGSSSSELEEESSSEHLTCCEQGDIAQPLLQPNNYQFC
c-Kit, sequence (P10721 26-976): as the sequence (P10721 26-976 D816H) above, with H791D counted along it
VEGFR-1, sequence (P17948 27-1338): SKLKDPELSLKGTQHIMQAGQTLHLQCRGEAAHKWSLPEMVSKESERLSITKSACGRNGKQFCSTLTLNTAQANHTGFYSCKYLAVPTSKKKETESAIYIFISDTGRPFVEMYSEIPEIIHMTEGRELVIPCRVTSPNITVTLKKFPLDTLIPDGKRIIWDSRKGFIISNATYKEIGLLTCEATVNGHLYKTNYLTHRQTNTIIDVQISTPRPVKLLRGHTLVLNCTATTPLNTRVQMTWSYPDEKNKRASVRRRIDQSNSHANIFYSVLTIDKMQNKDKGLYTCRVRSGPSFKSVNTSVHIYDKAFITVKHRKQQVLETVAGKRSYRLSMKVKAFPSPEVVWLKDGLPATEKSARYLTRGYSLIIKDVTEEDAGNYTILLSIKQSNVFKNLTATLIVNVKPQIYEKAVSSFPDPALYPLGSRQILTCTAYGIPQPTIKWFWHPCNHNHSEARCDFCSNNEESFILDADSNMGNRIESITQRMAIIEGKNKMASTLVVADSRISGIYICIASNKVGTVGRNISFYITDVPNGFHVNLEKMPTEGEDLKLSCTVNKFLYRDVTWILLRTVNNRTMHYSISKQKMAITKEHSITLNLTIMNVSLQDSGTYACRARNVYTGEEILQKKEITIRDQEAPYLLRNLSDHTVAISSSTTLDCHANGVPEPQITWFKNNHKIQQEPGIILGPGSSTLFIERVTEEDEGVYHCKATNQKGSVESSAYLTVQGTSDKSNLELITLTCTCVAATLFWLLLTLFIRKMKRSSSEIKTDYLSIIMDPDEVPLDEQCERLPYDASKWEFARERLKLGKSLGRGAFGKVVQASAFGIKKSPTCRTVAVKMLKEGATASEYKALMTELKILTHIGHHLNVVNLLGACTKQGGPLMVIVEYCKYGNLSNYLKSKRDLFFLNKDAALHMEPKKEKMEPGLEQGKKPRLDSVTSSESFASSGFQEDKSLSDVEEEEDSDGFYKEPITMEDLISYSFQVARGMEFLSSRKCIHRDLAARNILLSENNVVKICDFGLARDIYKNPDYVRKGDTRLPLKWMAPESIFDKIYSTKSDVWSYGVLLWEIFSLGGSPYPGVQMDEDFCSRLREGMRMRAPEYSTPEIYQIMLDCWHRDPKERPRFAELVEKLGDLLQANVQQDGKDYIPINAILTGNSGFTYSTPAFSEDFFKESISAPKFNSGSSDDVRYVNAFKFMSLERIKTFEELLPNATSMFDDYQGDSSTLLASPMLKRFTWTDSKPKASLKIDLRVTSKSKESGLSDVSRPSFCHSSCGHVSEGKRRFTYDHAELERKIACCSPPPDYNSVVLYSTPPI
VEGFR-3, sequence (P35916 25-1363): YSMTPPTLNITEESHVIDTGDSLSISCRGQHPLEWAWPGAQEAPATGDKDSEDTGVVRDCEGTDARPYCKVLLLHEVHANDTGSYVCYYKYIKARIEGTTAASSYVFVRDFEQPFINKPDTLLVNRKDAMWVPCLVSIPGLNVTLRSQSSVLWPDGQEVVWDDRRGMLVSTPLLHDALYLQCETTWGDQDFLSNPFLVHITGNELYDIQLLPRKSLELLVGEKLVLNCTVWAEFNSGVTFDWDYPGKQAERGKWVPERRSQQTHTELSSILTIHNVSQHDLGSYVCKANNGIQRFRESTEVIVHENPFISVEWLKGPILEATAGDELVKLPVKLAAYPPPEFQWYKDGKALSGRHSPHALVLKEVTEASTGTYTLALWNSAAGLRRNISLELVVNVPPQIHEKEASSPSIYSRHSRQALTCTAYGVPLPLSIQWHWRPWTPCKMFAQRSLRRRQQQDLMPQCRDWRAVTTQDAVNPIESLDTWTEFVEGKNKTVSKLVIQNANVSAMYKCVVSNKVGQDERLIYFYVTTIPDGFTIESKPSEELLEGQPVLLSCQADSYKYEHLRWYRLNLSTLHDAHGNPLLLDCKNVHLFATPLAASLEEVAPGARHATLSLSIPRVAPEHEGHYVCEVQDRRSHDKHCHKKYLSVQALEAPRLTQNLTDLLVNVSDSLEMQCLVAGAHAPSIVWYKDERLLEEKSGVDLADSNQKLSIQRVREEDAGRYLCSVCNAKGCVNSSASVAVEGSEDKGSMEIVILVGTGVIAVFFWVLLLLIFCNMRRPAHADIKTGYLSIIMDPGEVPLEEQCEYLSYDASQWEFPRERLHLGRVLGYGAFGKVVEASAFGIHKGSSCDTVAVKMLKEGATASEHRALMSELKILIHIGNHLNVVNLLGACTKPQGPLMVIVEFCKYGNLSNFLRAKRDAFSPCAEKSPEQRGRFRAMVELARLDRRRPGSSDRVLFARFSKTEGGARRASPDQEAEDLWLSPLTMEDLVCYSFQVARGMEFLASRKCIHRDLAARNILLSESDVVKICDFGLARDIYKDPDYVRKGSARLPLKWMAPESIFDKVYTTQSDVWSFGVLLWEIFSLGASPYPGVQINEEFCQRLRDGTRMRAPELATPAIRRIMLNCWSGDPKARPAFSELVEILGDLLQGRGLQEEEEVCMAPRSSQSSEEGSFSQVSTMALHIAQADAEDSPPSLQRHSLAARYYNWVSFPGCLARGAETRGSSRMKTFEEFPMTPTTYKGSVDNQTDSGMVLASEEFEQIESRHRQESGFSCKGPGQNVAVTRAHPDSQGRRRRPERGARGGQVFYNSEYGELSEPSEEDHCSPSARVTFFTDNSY

For `Cn1nnc2c(C(N)=O)ncn2c1=O` [TMZ, temozolomide, reference compound], the “tumor growth in D283 xenograft” value [1] was “dramatically insensitive”.
For `CNC(=O)c1ccccc1Sc1ccc2c(/C=C/c3ccccn3)n[nH]c2c1` [Axitinib, reference compound], the “expression of angiogenic markers CD31 and CD105” value [2] was “effectively suppressed”, the “expression of M2 phenotype macrophage marker(s) (CD206)” value [2] was “no significant changes” and the median survival time ([3]; 40 mg/kg orally twice daily) was 41 days.
For `FC(F)(F)c1ccc(CNc2ccc(Cc3c[nH]c4ncc(Cl)cc34)cn2)cn1` [PLX3397, reference compound], the “expression of M2 markers CD206 and ARG1” value [4] was “significant decrease”.
In the case of `Cc1cc(NC(=O)c2cccc3cc(-c4cccc5[nH]nc(N)c45)ccc23)ccc1F` [SYHA1813, 6-(3-amino-1H-indazol-4-yl)-N-(4-fluoro-3-methylphenyl)-1-naphthamide], the IC50 (PDGFRα (V561D)) is reported as 2.4 nM, the tumor growth (DBT mouse glioma [5]) is reported as “slightly inhibited” and the “tube formation of HUVECs” value (tube formation of HUVECs) is reported as “considerably blocked”. The IC50 (c-Kit) was 162 nM, the IC50 (c-Kit (D816H)) was 134 nM and the “expression of M2 markers CD206 and ARG1” value [4] was “significant decrease”. For the same molecule, the tumor volume reduced ([2]; 5 mg/kg orally twice daily) was 67.7%, the tumor volume reduced ([2]; 10 mg/kg orally twice daily) was 81.0% and the “body weight of the animals” value ([2]; U251, U87MG and D283 xenograft models) was “not significantly changed”. For the same molecule, the “expression of angiogenic markers CD31 and CD105” value [2] was “dramatically reduced”, the “expression of M2 phenotype macrophage marker(s) (CD206)” value [2] was “significantly inhibited” and the “phosphorylation of RET in tumor tissue” value [6] was “rarely inhibited”. For the same molecule, the median survival time ([3]; 20 mg/kg orally twice daily) was 54 days, the “first death of mice” value ([3]; 40 mg/kg group, control Day 31) was 43 days and the “death of the last mouse” value ([3]; 40 mg/kg group, control Day 52) was 75 days. For the same molecule, the median survival time ([3]; 40 mg/kg orally twice daily) was 58.5 days, the “neovascularization in chick embryos” value [7] was “significantly inhibited” and the median survival time (mouse glioma GL261-luc) was “prolonged median survival time”. For the same molecule, the “cytotoxicity to cells with high expression of Aurora-B” value [8] was “no apparent cytotoxicity”, the “tumor growth in D283 xenograft” value [1] was “effectively inhibited tumor growth” and the “tumor growth of DBT glioma and tumor weight” value (DBT mouse glioma [9]; BALB/c mice) was “suppressed”. The “CD8+ T cells in tumor tissue” value (DBT mouse glioma [9]; IHC) was “dramatically increased”, the Cmax ([10]; brain) was 1210 ng/g and the AUC(0-t) ([10]; plasma) was 4540 ng·h/mL. For the same molecule, the Cmax ([10]; plasma) was 1420 ng/mL, the “SPR binding to CSF1R” value (CSF1R) was “robust binding signal” and the “Response Assessment in Neuro-Oncology (RANO)” value ([11]; 5 mg once daily, 4 cycles, recurrent anaplastic oligodendrocytoma patient) was “stable disease”. The “contrast-enhancement on T1-weighted images and vasogenic edema on FLAIR images” value ([11]; 15 mg/day, recurrent GBM (WHO IV) patient, first follow-up) was “drastic reduction”, the “phosphorylation of CSF1R and activation of downstream AKT” value (phosphorylation of CSF1R) was “dramatically blocked” and the IC50 (VEGFR-3) was 4.3 nM. For the same molecule, the IC50 (HUVEC) was 13 nM, the IC50 (VEGFR-1) was 2.8 nM and the IC50 (glioma cell lines) was greater than 20000 nM. The “inhibition relative to the control, most of the kinases” value (panel of 328 kinases) was “less than 80%”.
